# Data: ChEMBL document CHEMBL1649132, “Dry powder nitroimidazopyran antibiotic PA-824 aerosol for inhalation” (Antimicrob Agents Chemother, 2009)
# Columns and labels:
# [1] = Tmax in guinea pig at 40 mg/kg, po by HPLC method; type: ADME, organism-based, Cavia porcellus; parameters: dose 40 mg/kg, route oral; conditions: in vivo
# How it was run: (§1)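 Healthy male guinea pigs (463.86 ± 65.11 g), jugular vein cannulated 24 h before dosing; n = 6 or 7 per group. Dosing was i.v. solution 20 mg/kg, oral gavage of mixed micelle suspension (10% hydroxypropyl-β-cyclodextrin, 10% lecithin) 40 mg/kg, or intratracheal insufflation of porous dry powder at nominal 20, 40, 60 mg/kg. For insufflation, the delivered dose was taken by weighing the device before and after. Blood was drawn 0–24 h (to 32 h at 60 mg/kg) and plasma assayed by validated HPLC-UV (standards 0.20–50 µg/ml).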
# [2] = Cmax in guinea pig at 20 mg/kg, administered via intratracheal insufflation by HPLC method; type: ADME, organism-based, Cavia porcellus; parameters: dose 20 mg/kg, route endotracheal; conditions: in vivo, inhaled or intranasal; how it was run: as §1
# [3] = Bioavailability (0 to infinity) in guinea pig at 40 mg/kg, administered via intratracheal insufflation by HPLC method; type: ADME, organism-based, Cavia porcellus; conditions: in vivo, inhaled or intranasal; how it was run: as §1
# [4] = Bioavailability (0 to infinity) in guinea pig at 20 mg/kg, administered via intratracheal insufflation by HPLC method; type: ADME, organism-based, Cavia porcellus; conditions: in vivo, inhaled or intranasal; how it was run: as §1
# [5] = Half life in guinea pig at 20 mg/kg, iv by HPLC method; type: ADME, organism-based, Cavia porcellus; parameters: dose 20 mg/kg, route intravenous; conditions: in vivo; how it was run: as §1
# [6] = Mean residence time in guinea pig at 40 mg/kg, administered via intratracheal insufflation by HPLC method; type: ADME, organism-based, Cavia porcellus; parameters: dose 40 mg/kg, route endotracheal; conditions: in vivo, inhaled or intranasal; how it was run: as §1
# [7] = Tmax in guinea pig at 60 mg/kg, administered via intratracheal insufflation by HPLC method; type: ADME, organism-based, Cavia porcellus; parameters: dose 60 mg/kg, route endotracheal; conditions: in vivo, inhaled or intranasal; how it was run: as §1
# [8] = Mean residence time in guinea pig at 20 mg/kg, iv by HPLC method; type: ADME, organism-based, Cavia porcellus; parameters: dose 20 mg/kg, route intravenous; conditions: in vivo; how it was run: as §1
# [9] = Half life in guinea pig at 40 mg/kg, po by HPLC method; type: ADME, organism-based, Cavia porcellus; parameters: dose 40 mg/kg, route oral; conditions: in vivo; how it was run: as §1
# [10] = Ratio of Cmax in guinea pig at 40 mg/kg, po to MIC for Mycobacterium tuberculosis; type: functional
# [11] = Half life in guinea pig at 60 mg/kg, administered via intratracheal insufflation by HPLC method; type: ADME, organism-based, Cavia porcellus; parameters: dose 60 mg/kg, route endotracheal; conditions: in vivo, inhaled or intranasal; how it was run: as §1
# [12] = Half life in po dosed monkey; type: ADME, organism-based, Macaca mulatta; conditions: rhesus monkey, in vivo
# [13] = Ratio of Cmax in mouse at 100 mg/kg, po to MIC for Mycobacterium tuberculosis; type: functional
# [14] = AUC (0 to infinity) in guinea pig at 40 mg/kg, administered via intratracheal insufflation by HPLC method; type: ADME, organism-based, Cavia porcellus; parameters: time infinity, dose 40 mg/kg, route endotracheal; conditions: plasma, inhaled or intranasal; how it was run: as §1
# [15] = Tmax in guinea pig at 20 mg/kg, administered via intratracheal insufflation by HPLC method; type: ADME, organism-based, Cavia porcellus; parameters: dose 20 mg/kg, route endotracheal; conditions: in vivo, inhaled or intranasal; how it was run: as §1
# [16] = Metabolic stability of the compound assessed as compound remaining in lung of guinea pig administered via intratracheal insufflation; type: ADME, tissue-based, Cavia porcellus; conditions: in vivo, inhaled_or_intranasal
# How it was run: (§2)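 After the last blood sample (32 h), the guinea pigs were euthanized by exsanguination. BAL fluid was collected with 5 ml sterile saline and centrifuged. The supernatant was assayed for drug by the plasma HPLC method, adapted for BAL fluid. Routes were i.v. 20 mg/kg, oral 40 mg/kg, or insufflated powder 20, 40, 60 mg/kg; n = 6 or 7.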
# [17] = Tmax in po dosed rat; type: ADME, organism-based; conditions: in vivo
# [18] = Tmax in po dosed monkey; type: ADME, organism-based, Macaca mulatta; conditions: rhesus monkey, in vivo
# [19] = Mean residence time in guinea pig at 40 mg/kg, po by HPLC method; type: ADME, organism-based, Cavia porcellus; parameters: dose 40 mg/kg, route oral; conditions: in vivo; how it was run: as §1
# [20] = Elimination rate constant in guinea pig at 40 mg/kg, administered via intratracheal insufflation by HPLC method; type: ADME, organism-based, Cavia porcellus; parameters: dose 40 mg/kg, route endotracheal; conditions: in vivo, inhaled or intranasal; how it was run: as §1
# [21] = Chemical stability of the compound at 25 degC; type: physicochemical
# [22] = Bioavailability in guinea pig at 60 mg/kg, administered via intratracheal insufflation by HPLC method; type: ADME, organism-based, Cavia porcellus; conditions: in vivo, inhaled or intranasal; how it was run: as §1
# [23] = Tmax in guinea pig at 20 mg/kg, iv by HPLC method; type: ADME, organism-based, Cavia porcellus; parameters: dose 20 mg/kg, route intravenous; conditions: in vivo; how it was run: as §1
# [24] = Cmax in guinea pig at 40 mg/kg, po by HPLC method; type: ADME, organism-based, Cavia porcellus; parameters: dose 40 mg/kg, route oral; conditions: in vivo; how it was run: as §1
# [25] = Metabolic stability of the compound assessed as compound remaining in lung of guinea pig at 40 mg/kg, po after 32 hrs; type: ADME, organism-based, Cavia porcellus; parameters: dose 40 mg/kg, route oral; conditions: in vivo; how it was run: as §2
# [26] = tested on: Cavia porcellus; assay: AUC (0 to infinity) in guinea pig at 40 mg/kg, po by HPLC method; type: ADME, organism-based, Plasma; parameters: time infinity, dose 40 mg/kg, route oral; conditions: in vivo; how it was run: as §1
# [27] = Ratio of Cmax in guinea pig at 40 mg/kg, administered via intratracheal insufflation to MIC for Mycobacterium tuberculosis; type: functional; conditions: route endotracheal
# [28] = Chemical stability of the compound at 4 degC; type: physicochemical
# [29] = Elimination rate constant in guinea pig at 20 mg/kg, administered via intratracheal insufflation by HPLC method; type: ADME, organism-based, Cavia porcellus; parameters: dose 20 mg/kg, route endotracheal; conditions: in vivo, inhaled or intranasal; how it was run: as §1
# [30] = Chemical stability of the compound at 40 degC; type: physicochemical
# [31] = Bioavailability in guinea pig at 40 mg/kg, administered via intratracheal insufflation by HPLC method; type: ADME, organism-based, Cavia porcellus; conditions: in vivo, inhaled or intranasal; how it was run: as §1
# [32] = Half life in po dosed dog; type: ADME, organism-based, Canis lupus familiaris; conditions: in vivo
# [33] = Chemical stability of the compound after 12 months; type: physicochemical; conditions: 8766 h
# [34] = Half life in guinea pig at 20 mg/kg, administered via intratracheal insufflation by HPLC method; type: ADME, organism-based, Cavia porcellus; parameters: dose 20 mg/kg, route endotracheal; conditions: in vivo, inhaled or intranasal; how it was run: as §1
# [35] = tested on: Cavia porcellus; assay: Bioavailability (0 to infinity) in guinea pig at 40 mg/kg, po by HPLC method; type: ADME, organism-based; conditions: in vivo; how it was run: as §1
# [36] = Chemical stability of the compound after 6 months; type: physicochemical; conditions: 4383 h
# [37] = tested on: Mycobacterium tuberculosis; assay: Antimicrobial activity against Mycobacterium tuberculosis; type: functional
# [38] = tested on: Cavia porcellus; assay: AUC (0 to infinity) in guinea pig at 20 mg/kg, iv by HPLC method; type: ADME, organism-based, Plasma; parameters: time infinity, dose 20 mg/kg, route intravenous; conditions: in vivo; how it was run: as §1
# [39] = Half life in guinea pig at 40 mg/kg, administered via intratracheal insufflation by HPLC method; type: ADME, organism-based, Cavia porcellus; parameters: dose 40 mg/kg, route endotracheal; conditions: in vivo, inhaled or intranasal; how it was run: as §1
# [40] = Mean residence time in guinea pig at 20 mg/kg, administered via intratracheal insufflation by HPLC method; type: ADME, organism-based, Cavia porcellus; parameters: dose 20 mg/kg, route endotracheal; conditions: in vivo, inhaled or intranasal; how it was run: as §1
# [41] = Cmax in guinea pig at 40 mg/kg, administered via intratracheal insufflation by HPLC method; type: ADME, organism-based, Cavia porcellus; parameters: dose 40 mg/kg, route endotracheal; conditions: in vivo, inhaled or intranasal; how it was run: as §1
# [42] = Metabolic stability of the compound assessed as compound remaining in lung of guinea pig at 20 mg/kg, iv after 32 hrs; type: ADME, organism-based, Cavia porcellus; parameters: dose 20 mg/kg, route intravenous; conditions: in vivo; how it was run: as §2
# [43] = Elimination rate constant in guinea pig at 40 mg/kg, po by HPLC method; type: ADME, organism-based, Cavia porcellus; parameters: dose 40 mg/kg, route oral; conditions: in vivo; how it was run: as §1
# [44] = Cmax in guinea pig at 60 mg/kg, administered via intratracheal insufflation by HPLC method; type: ADME, organism-based, Cavia porcellus; parameters: dose 60 mg/kg, route endotracheal; conditions: in vivo, inhaled or intranasal; how it was run: as §1
# [45] = AUC (0 to infinity) in guinea pig at 20 mg/kg, administered via intratracheal insufflation by HPLC method; type: ADME, organism-based, Cavia porcellus; parameters: time infinity, dose 20 mg/kg, route endotracheal; conditions: plasma, inhaled or intranasal; how it was run: as §1
# [46] = Elimination rate constant in guinea pig at 60 mg/kg, administered via intratracheal insufflation by HPLC method; type: ADME, organism-based, Cavia porcellus; parameters: dose 60 mg/kg, route endotracheal; conditions: in vivo, inhaled or intranasal; how it was run: as §1
# [47] = Cmax in guinea pig at 20 mg/kg, iv by HPLC method; type: ADME, organism-based, Cavia porcellus; parameters: dose 20 mg/kg, route intravenous; conditions: in vivo; how it was run: as §1
# [48] = AUC (0 to infinity) in guinea pig at 60 mg/kg, administered via intratracheal insufflation by HPLC method; type: ADME, organism-based, Cavia porcellus; parameters: time infinity, dose 60 mg/kg, route endotracheal; conditions: plasma, inhaled or intranasal; how it was run: as §1
# [49] = Tmax in guinea pig at 40 mg/kg, administered via intratracheal insufflation by HPLC method; type: ADME, organism-based, Cavia porcellus; parameters: dose 40 mg/kg, route endotracheal; conditions: in vivo, inhaled or intranasal; how it was run: as §1
# [50] = Elimination rate constant in guinea pig at 20 mg/kg, iv by HPLC method; type: ADME, organism-based, Cavia porcellus; parameters: dose 20 mg/kg, route intravenous; conditions: in vivo; how it was run: as §1
# [51] = Bioavailability in guinea pig at 20 mg/kg, administered via intratracheal insufflation by HPLC method; type: ADME, organism-based, Cavia porcellus; conditions: in vivo, inhaled or intranasal; how it was run: as §1
# [52] = Bioavailability (0 to infinity) in guinea pig at 60 mg/kg, administered via intratracheal insufflation by HPLC method; type: ADME, organism-based, Cavia porcellus; conditions: in vivo, inhaled or intranasal; how it was run: as §1
# [53] = Mean residence time in guinea pig at 60 mg/kg, administered via intratracheal insufflation by HPLC method; type: ADME, organism-based, Cavia porcellus; parameters: dose 60 mg/kg, route endotracheal; conditions: in vivo, inhaled or intranasal; how it was run: as §1
smiles,measurement,setting,value
O=[N+]([O-])c1cn2c(n1)OC[C@@H](OCc1ccc(OC(F)(F)F)cc1)C2 [PRETOMANID],Tmax,[1],4 h
same,Cmax,[2],2010 ng/mL
same,bioavailability,[3],0.63%
same,bioavailability,[4],0.59%
same,half-life,[5],1.91 h
same,MRT,[6],7.52 h
same,Tmax,[7],3.6 h
same,MRT,[8],2.69 h
same,half-life,[9],2.43 h
same,Ratio,[10],14
same,half-life,[11],5.91 h
same,half-life,[12],2 h
same,Ratio,[13],80
same,AUC(0-inf),[14],32300 ng·h/mL
same,Tmax,[15],4.33 h
same,Activity,[16],Dose-dependent effect
same,Tmax,[17],6 h
same,Tmax,[18],3.33 h
same,MRT,[19],5.37 h
same,k el,[20],4.72e-05 s⁻¹
same,Stability,[21],Stable
same,bioavailability,[22],0.74%
same,Tmax,[23],6.6 min
same,Cmax,[24],4140 ng/mL
same,Stability,[25],Unstable
same,AUC,[26],25770 ng·h/mL
same,Ratio,[27],17
same,Stability,[28],Stable
same,k el,[29],6.67e-05 s⁻¹
same,Stability,[30],Stable
same,bioavailability,[31],1.12%
same,half-life,[32],1 h
same,Stability,[33],Stable
same,half-life,[34],2.83 h
same,F,[35],0.56%
same,Stability,[36],Unstable
same,MIC,[37],0.015 µg/mL
same,AUC,[38],26540 ng·h/mL
same,half-life,[39],4.38 h
same,MRT,[40],5.17 h
same,Cmax,[41],3420 ng/mL
same,Stability,[42],Unstable
same,k el,[43],8.33e-05 s⁻¹
same,Cmax,[44],4580 ng/mL
same,AUC(0-inf),[45],14800 ng·h/mL
same,k el,[46],3.61e-05 s⁻¹
same,Cmax,[47],9190 ng/mL
same,AUC(0-inf),[48],51000 ng·h/mL
same,Tmax,[49],3.25 h
same,k el,[50],0.000103 s⁻¹
same,bioavailability,[51],2.11%
same,bioavailability,[52],0.62%
same,MRT,[53],8.26 h
